Measurements of several laboratories.
Compare with care: the assays were run in different laboratories.
Target: Homeodomain-interacting protein kinase 1 (HIPK1, Homo sapiens, UniProt Q86Z02)
Observed: enzyme activity
Action: inhibitor

Cc1ccc(C(=O)Nc2ccc(CN3CCN(C)CC3)c(C(F)(F)F)c2)cc1C#Cc1cnc2cccnn12
remaining activity (23.5 nM): 86%

CCN(CC)c1ccc(C2=NNC(=O)CC2C)cc1[N+](=O)[O-] (stereo not shown)
remaining activity (10 µM): 132%

O=C(Nc1cnn(-c2csc(C(=O)NC3COC3)c2)c1)Nc1c(F)cccc1Cl
remaining activity (5 µM): 91.7%

CC(C)(C)c1nc2c(s1)c1nc(N)ncc1c1ccc(NS(=O)(=O)c3c(F)cccc3F)c(F)c12
remaining activity (radiometric; 1 µM): 81%

O=C(O)c1ccc2c(c1)nc(NCCc1cccc(F)c1)c1ncncc12
remaining activity (radiometric; 1 µM): 15%

O=C(Nc1cnn(-c2csc(C(=O)NC3COC3)c2)c1)Nc1ccccc1Cl
remaining activity (5 µM): 96.3%

CC(C)(C)c1nc(-c2cccc(NS(=O)(=O)c3c(F)cccc3F)c2F)c(-c2ccnc(N)n2)s1
remaining activity (radiometric; 1 µM): 87%

COc1cc(Cl)c(C(=O)N[C@@H](CN[C@H]2CC[C@@H](N)CC2)Cc2ccc(C#N)cc2)cc1-c1ccc(CN[C@H](C)c2ccc(C)cc2)o1
remaining activity (1 µM): 101%

N#Cc1cccc(Nc2nc3cc(C(=O)O)ccc3c3cnccc23)c1
remaining activity (radiometric; 1 µM): 5%

Cc1cnc(NC2CCOCC2)nc1-n1cnc(C(=O)NC(CN)c2cc(F)cc(Cl)c2)c1 (stereo not shown)
remaining activity (radiometric; 1 µM): 87%

O=C(O)c1ccc2c(c1)nc(Nc1ccccc1Cl)c1ncncc12
remaining activity (radiometric; 1 µM): 13%

COc1cc(Nc2cnc(C#N)c(O[C@H](C)CN(C)C)n2)ncc1-c1cnn(C)c1
remaining activity (radiometric; 10 µM): 107%

CCCOc1ccc(OC)c(F)c1C(=O)c1ccc(C(=O)N[C@@H]2CNC[C@H]2NC(=O)c2ccc3[nH]ncc3c2)cc1
remaining activity (10 µM): 97%

O=C(O)c1ccc2c(c1)nc(Nc1ccc(Cl)cc1)c1ncncc12
remaining activity (radiometric; 1 µM): 4%

CC(C)(O)[C@H]1CC[C@H](Nc2ccc3ncc(-c4cccc(C(F)(F)F)c4)n3n2)CC1
remaining activity (1 µM): 83.9%

O=C(O)c1ccc2c(c1)nc(NCc1ccccc1)c1ncncc12
remaining activity (radiometric; 1 µM): 70%

Oc1cccc(-c2nc(N3CCOCC3)c3oc4ncccc4c3n2)c1
remaining activity (10 µM): 63%

O=C(O)c1ccc2c(c1)nc(Nc1cccc(F)c1)c1ccncc12
remaining activity (radiometric; 1 µM): 6%

Cn1c(=O)n(-c2ccc(C(C)(C)C#N)cc2)c2c3cc(-c4cnc5ccccc5c4)ccc3ncc21
remaining activity (10 µM): 89%
